Converted amounts (≈) assume the structure as drawn.
Tests used:
Candida = experiment: Antimicrobial activity against Candida mycoderma by microbroth dilution method; format: functional
Summary of the method: (§1)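 Two-fold serial broth microdilution in 96-well microtest plates, run against four Gram-positive strains, five Gram-negative strains and two fungi.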

[1] = Antimicrobial activity against Eberthella typhosa by microbroth dilution method; format: functional; summary of the method: as §1
Escherichia coli = experiment: Antimicrobial activity against Escherichia coli DH52 by microbroth dilution method; format: functional; summary of the method: as §1
Micrococcus luteus = experiment: Antimicrobial activity against Micrococcus luteus ATCC 4698 by microbroth dilution method; format: functional; summary of the method: as §1
Candida albicans = experiment: Antimicrobial activity against Candida albicans by microbroth dilution method; format: functional; summary of the method: as §1
[2] = Lipophilicity, log P of the compound by UV-Vis spectrophotometric method based saturation shake flask assay; format: physicochemical; settings: octanol/water
Summary of the method: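 Log P measured by the traditional saturation shake-flask partition, with compound quantified by UV-vis spectrophotometry.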

Pseudomonas aeruginosa = experiment: Antimicrobial activity against Pseudomonas aeruginosa by microbroth dilution method; format: functional; summary of the method: as §1
Bacillus subtilis = experiment: Antimicrobial activity against Bacillus subtilis by microbroth dilution method; format: functional; summary of the method: as §1
Staphylococcus aureus [3] = experiment: Antimicrobial activity against Staphylococcus aureus ATCC 25923 by microbroth dilution method; format: functional; summary of the method: as §1
Bacillus = experiment: Antimicrobial activity against Bacillus proteus by microbroth dilution method; format: functional; summary of the method: as §1
Shigella dysenteriae = experiment: Antimicrobial activity against Shigella dysenteriae by microbroth dilution method; format: functional
Staphylococcus aureus [4] = experiment: Antimicrobial activity against methicillin-resistant Staphylococcus aureus N315 by microbroth dilution method; format: functional

| Structure (SMILES) | MIC (Candida) | MIC [1] | MIC (Escherichia coli) | MIC (Micrococcus luteus) | MIC (Candida albicans) | logP [2] | MIC (Pseudomonas aeruginosa) | MIC (Bacillus subtilis) | MIC (Staphylococcus aureus [3]) | MIC (Bacillus) | MIC (Shigella dysenteriae) | MIC (Staphylococcus aureus [4]) | logP ([2]; read-out: logP) |
| --- | --- | --- | --- | --- | --- | --- | --- | --- | --- | --- | --- | --- | --- |
| CCCCCCCCCCCCn1c(CNNC(=O)c2sc(C(=O)NNCc3nc4ccccc4n3CCCCCCCCCCCC)c(C)c2C)nc2ccccc21 | 64 µg/mL (≈ 77.6 µM) | 256 µg/mL (≈ 310 µM) | 128 µg/mL (≈ 155 µM) | > 512 µg/mL | 256 µg/mL (≈ 310 µM) | ND(Insoluble) | 128 µg/mL (≈ 155 µM) | 512 µg/mL (≈ 620 µM) | 128 µg/mL (≈ 155 µM) | > 512 µg/mL | 16 µg/mL (≈ 19.4 µM) | 8 µg/mL (≈ 9.69 µM) |  |
| CCCCCCCCCCCCCCCCCCn1c(CNNC(=O)c2sc(C(=O)NNCc3nc4ccccc4n3CCCCCCCCCCCCCCCCCC)c(C)c2C)nc2ccccc21 | 256 µg/mL (≈ 258 µM) | 64 µg/mL (≈ 64.4 µM) | 512 µg/mL (≈ 515 µM) | > 512 µg/mL | > 512 µg/mL | ND(Insoluble) | 512 µg/mL (≈ 515 µM) | > 512 µg/mL | 256 µg/mL (≈ 258 µM) | > 512 µg/mL | 512 µg/mL (≈ 515 µM) | 512 µg/mL (≈ 515 µM) |  |
| Cc1c(C(=O)NNCc2nc3ccccc3n2Cc2ccc(Cl)c(Cl)c2)sc(C(=O)NNCc2nc3ccccc3n2Cc2ccc(Cl)c(Cl)c2)c1C | > 512 µg/mL | > 512 µg/mL | 512 µg/mL (≈ 635 µM) | > 512 µg/mL | > 512 µg/mL |  | > 512 µg/mL | 512 µg/mL (≈ 635 µM) | 32 µg/mL (≈ 39.7 µM) | > 512 µg/mL | > 512 µg/mL | > 512 µg/mL | 7.16 |
| Cc1c(C(=O)NNCc2nc3ccccc3n2Cc2ccc(F)cc2F)sc(C(=O)NNCc2nc3ccccc3n2Cc2ccc(F)cc2F)c1C | 256 µg/mL (≈ 346 µM) | 128 µg/mL (≈ 173 µM) | 128 µg/mL (≈ 173 µM) | 256 µg/mL (≈ 346 µM) | 64 µg/mL (≈ 86.4 µM) |  | 128 µg/mL (≈ 173 µM) | 256 µg/mL (≈ 346 µM) | 64 µg/mL (≈ 86.4 µM) | 128 µg/mL (≈ 173 µM) | 256 µg/mL (≈ 346 µM) | 128 µg/mL (≈ 173 µM) | 4.96 |
| Cc1c(C(=O)NNCc2nc3ccccc3n2Cc2ccc(F)cc2)sc(C(=O)NNCc2nc3ccccc3n2Cc2ccc(F)cc2)c1C | 32 µg/mL (≈ 45.4 µM) | 128 µg/mL (≈ 182 µM) | 32 µg/mL (≈ 45.4 µM) | 128 µg/mL (≈ 182 µM) | 64 µg/mL (≈ 90.8 µM) |  | 128 µg/mL (≈ 182 µM) | 32 µg/mL (≈ 45.4 µM) | 128 µg/mL (≈ 182 µM) | 128 µg/mL (≈ 182 µM) | 128 µg/mL (≈ 182 µM) | 128 µg/mL (≈ 182 µM) | 5.25 |
| Cc1c(C(=O)NNCc2nc3ccccc3n2Cc2ccc(Cl)cc2)sc(C(=O)NNCc2nc3ccccc3n2Cc2ccc(Cl)cc2)c1C | 32 µg/mL (≈ 43.4 µM) | 16 µg/mL (≈ 21.7 µM) | 8 µg/mL (≈ 10.8 µM) | 16 µg/mL (≈ 21.7 µM) | 16 µg/mL (≈ 21.7 µM) |  | 32 µg/mL (≈ 43.4 µM) | 32 µg/mL (≈ 43.4 µM) | 32 µg/mL (≈ 43.4 µM) | 32 µg/mL (≈ 43.4 µM) | 32 µg/mL (≈ 43.4 µM) | 32 µg/mL (≈ 43.4 µM) | 6.19 |
| Cc1c(C(=O)NNCc2nc3ccccc3n2Cc2cccc(Cl)c2)sc(C(=O)NNCc2nc3ccccc3n2Cc2cccc(Cl)c2)c1C | 64 µg/mL (≈ 86.8 µM) | 256 µg/mL (≈ 347 µM) | 32 µg/mL (≈ 43.4 µM) | 32 µg/mL (≈ 43.4 µM) | 128 µg/mL (≈ 174 µM) |  | 128 µg/mL (≈ 174 µM) | 128 µg/mL (≈ 174 µM) | 128 µg/mL (≈ 174 µM) | 128 µg/mL (≈ 174 µM) | 128 µg/mL (≈ 174 µM) | 16 µg/mL (≈ 21.7 µM) | 6.34 |
| Cc1c(C(=O)NNCc2nc3ccccc3n2Cc2ccccc2Cl)sc(C(=O)NNCc2nc3ccccc3n2Cc2ccccc2Cl)c1C | 128 µg/mL (≈ 174 µM) | 128 µg/mL (≈ 174 µM) | 32 µg/mL (≈ 43.4 µM) | 16 µg/mL (≈ 21.7 µM) | 32 µg/mL (≈ 43.4 µM) |  | 64 µg/mL (≈ 86.8 µM) | 32 µg/mL (≈ 43.4 µM) | 32 µg/mL (≈ 43.4 µM) | 16 µg/mL (≈ 21.7 µM) | 32 µg/mL (≈ 43.4 µM) | 16 µg/mL (≈ 21.7 µM) | 6.25 |
| CCCn1c(CNNC(=O)c2sc(C(=O)NNCc3nc4ccccc4n3CCC)c(C)c2C)nc2ccccc21.Cl | 128 µg/mL | 4 µg/mL | 256 µg/mL | 256 µg/mL | 32 µg/mL |  | 32 µg/mL | 256 µg/mL | 256 µg/mL | 16 µg/mL | 128 µg/mL | 32 µg/mL |  |
| CCCCCCCCCCn1c(CNNC(=O)c2sc(C(=O)NNCc3nc4ccccc4n3CCCCCCCCCC)c(C)c2C)nc2ccccc21.Cl | 4 µg/mL | 4 µg/mL | 4 µg/mL | 8 µg/mL | 8 µg/mL |  | 16 µg/mL | 2 µg/mL | 2 µg/mL | 2 µg/mL | 8 µg/mL | 2 µg/mL |  |
| Cc1c(C(=O)NNCc2nc3ccccc3n2Cc2ccc(F)cc2)sc(C(=O)NNCc2nc3ccccc3n2Cc2ccc(F)cc2)c1C.Cl | 8 µg/mL | 256 µg/mL | 16 µg/mL | 64 µg/mL | 64 µg/mL |  | 64 µg/mL | 16 µg/mL | 256 µg/mL | 128 µg/mL | 8 µg/mL | 32 µg/mL |  |
| Cc1c(C(=O)NN)sc(C(=O)NN)c1C | 512 µg/mL (≈ 2240 µM) | 512 µg/mL (≈ 2240 µM) | 512 µg/mL (≈ 2240 µM) | 512 µg/mL (≈ 2240 µM) | 512 µg/mL (≈ 2240 µM) | -1.41 | > 512 µg/mL | > 512 µg/mL | > 512 µg/mL | > 512 µg/mL | 512 µg/mL (≈ 2240 µM) | > 512 µg/mL |  |
| CCCn1c(CNNC(=O)c2sc(C(=O)NNCc3nc4ccccc4n3CCC)c(C)c2C)nc2ccccc21 | 256 µg/mL (≈ 447 µM) | 256 µg/mL (≈ 447 µM) | 256 µg/mL (≈ 447 µM) | 256 µg/mL (≈ 447 µM) | 512 µg/mL (≈ 894 µM) |  | 128 µg/mL (≈ 223 µM) | 256 µg/mL (≈ 447 µM) | 512 µg/mL (≈ 894 µM) | 256 µg/mL (≈ 447 µM) | 256 µg/mL (≈ 447 µM) | 32 µg/mL (≈ 55.9 µM) | 3.7 |
| CCCCCCn1c(CNNC(=O)c2sc(C(=O)NNCc3nc4ccccc4n3CCCCCC)c(C)c2C)nc2ccccc21 | 32 µg/mL (≈ 48.7 µM) | 64 µg/mL (≈ 97.4 µM) | 8 µg/mL (≈ 12.2 µM) | 64 µg/mL (≈ 97.4 µM) | 32 µg/mL (≈ 48.7 µM) |  | 32 µg/mL (≈ 48.7 µM) | 32 µg/mL (≈ 48.7 µM) | 32 µg/mL (≈ 48.7 µM) | 64 µg/mL (≈ 97.4 µM) | 64 µg/mL (≈ 97.4 µM) | 4 µg/mL (≈ 6.09 µM) | 6.62 |
| CCCCCCCCn1c(CNNC(=O)c2sc(C(=O)NNCc3nc4ccccc4n3CCCCCCCC)c(C)c2C)nc2ccccc21 | 4 µg/mL (≈ 5.61 µM) | 64 µg/mL (≈ 89.8 µM) | 32 µg/mL (≈ 44.9 µM) | 16 µg/mL (≈ 22.4 µM) | 16 µg/mL (≈ 22.4 µM) |  | 16 µg/mL (≈ 22.4 µM) | 32 µg/mL (≈ 44.9 µM) | 32 µg/mL (≈ 44.9 µM) | > 512 µg/mL | 16 µg/mL (≈ 22.4 µM) | 8 µg/mL (≈ 11.2 µM) | 8.19 |
| O=C(N[C@H](CO)[C@H](O)c1ccc([N+](=O)[O-])cc1)C(Cl)Cl [CHLORAMPHENICOL] |  | 32 µg/mL (≈ 99 µM) | 32 µg/mL (≈ 99 µM) | 8 µg/mL (≈ 24.8 µM) |  |  | 32 µg/mL (≈ 99 µM) | 32 µg/mL (≈ 99 µM) | 16 µg/mL (≈ 49.5 µM) | 32 µg/mL (≈ 99 µM) | 32 µg/mL (≈ 99 µM) | 16 µg/mL (≈ 49.5 µM) |  |
| OC(Cn1cncn1)(Cn1cncn1)c1ccc(F)cc1F [FLUCONAZOLE] | 4 µg/mL (≈ 13.1 µM) |  |  |  | 1 µg/mL (≈ 3.27 µM) |  |  |  |  |  |  |  |  |
| CCn1cc(C(=O)O)c(=O)c2cc(F)c(N3CCNCC3)cc21 [NORFLOXACIN] |  | 4 µg/mL (≈ 12.5 µM) | 16 µg/mL (≈ 50.1 µM) | 2 µg/mL (≈ 6.26 µM) |  |  | 16 µg/mL (≈ 50.1 µM) | 1 µg/mL (≈ 3.13 µM) | 0.5 µg/mL (≈ 1.57 µM) | 8 µg/mL (≈ 25.1 µM) | 4 µg/mL (≈ 12.5 µM) | 8 µg/mL (≈ 25.1 µM) |  |

Reference: ChEMBL document CHEMBL2203243, “Synthesis and biological evaluation of novel benzimidazole derivatives and their binding behavior with bovine serum albumin” (Eur J Med Chem, 2012)
